Reference: ChEMBL document CHEMBL1155887, “Structure-activity relationships of 2-aryl-1H-indole inhibitors of the NorA efflux pump in Staphylococcus aureus” (2008)
≈ marks a conversion by molar mass, not a printed value. Calls of active or inactive are those of the source. No cut-off for these calls is given here.

Experiments:
Staphylococcus aureus [1] = assay: Antibacterial activity against NorA knockout Staphylococcus aureus K1758 after 18 to 20 hrs by serial dilution method; format: functional
How it was run: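 Compound alone, without berberine: cells at 10^5 CFU/mL in broth, serial 2-fold dilutions of compound, 18–20 h at 37 °C, growth read at 600 nm. MIC is the lowest concentration giving complete growth inhibition. The testing limit was 1000 µM.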

Staphylococcus aureus [2] = assay: Antibacterial activity against wild type Staphylococcus aureus 8325-4 after 18 to 20 hrs by serial dilution method; format: functional
How it was run: (§1)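 Compound alone, without berberine. Cells at 10^5 CFU/mL inoculated into broth and given serial 2-fold dilutions of compound. Incubated 18–20 h at 37 °C, with growth read as absorbance at 600 nm. MIC is the concentration completely inhibiting growth; testing limit 1000 µM.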

Staphylococcus aureus [3] = assay: Antibacterial activity against Staphylococcus aureus K2378 overexpressing NorA after 18 to 20 hrs by serial dilution method; format: functional; how it was run: as §1
[4] = target: T1, Quinolone resistance protein NorA (Staphylococcus aureus) (UniProt P0A0J7); assay: Inhibition of NorA efflux pump in NorA knockout Staphylococcus aureus K1758 assessed as drug level required for two fold potentiation of berberine MIC at 1.56 to 100 ug/mL after 20 hrs by serial dilution method
T1 sequence (whole entry): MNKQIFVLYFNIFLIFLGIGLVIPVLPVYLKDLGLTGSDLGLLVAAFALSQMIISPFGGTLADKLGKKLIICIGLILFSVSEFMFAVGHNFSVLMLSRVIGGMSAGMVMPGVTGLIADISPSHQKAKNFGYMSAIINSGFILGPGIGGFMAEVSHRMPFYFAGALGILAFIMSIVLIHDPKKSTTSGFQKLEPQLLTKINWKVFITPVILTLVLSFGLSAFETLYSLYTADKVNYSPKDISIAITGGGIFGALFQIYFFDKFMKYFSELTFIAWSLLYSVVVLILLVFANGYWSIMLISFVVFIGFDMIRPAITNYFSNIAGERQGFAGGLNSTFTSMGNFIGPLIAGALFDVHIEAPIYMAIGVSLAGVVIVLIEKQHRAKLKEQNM

[5] = target: T1, Quinolone resistance protein NorA (Staphylococcus aureus); assay: Inhibition of NorA efflux pump in wild type Staphylococcus aureus 8325-4 assessed as drug level required for two fold potentiation of berberine MIC at 1.56 to 100 ug/mL after 20 hrs by serial dilution method
How it was run: (§2)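 Checkerboard of serial 2-fold dilutions of berberine chloride against inhibitor, with inhibitor at 1.56–100 µg/mL. Berberine ranges were 12.5–100 µg/mL for 8325-4 and 200–800 µg/mL for K2378. Each agent was also diluted alone. Cells at 5 10^5 CFU/mL (final), 37 °C for 20 h, read at 600 nm; OD <0.05 counted as no growth. Inhibitor MIC is the lowest concentration lowering the berberine MIC at least 2-fold.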

[6] = target: T1, Quinolone resistance protein NorA (Staphylococcus aureus); assay: Inhibition of NorA efflux pump in Staphylococcus aureus K2378 overexpressing NorA assessed as drug level required for two fold potentiation of berberine MIC at 1.56 to 100 ug/mL after 20 hrs by serial dilution method; how it was run: as §2
[7] = target: T1, Quinolone resistance protein NorA (Staphylococcus aureus); assay: Inhibition of NorA efflux pump overexpressed Staphylococcus aureus K2361 assessed as increase in antibacterial activity of berberine at 0.8 ug/mL
Escherichia coli [8] = assay: Antibacterial activity against Escherichia coli O157:H7; format: functional
How it was run: (§3)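 Gram-negative and Gram-positive panel, MIC in µg/mL. Highest concentration tested was 200 µg/mL for E. coli O157:H7 and 100 µg/mL for Clostridium perfringens.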

Escherichia coli [9] = assay: Antibacterial activity against Escherichia coli BW-25113; format: functional
How it was run: (§4)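 Panel of Gram-negative and Gram-positive non-Clostridium strains, compound alone: MIC in µg/mL, with 200 µg/mL the highest concentration tested.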

Escherichia coli [10] = assay: Antibacterial activity against Escherichia coli UT189; format: functional; how it was run: as §4
Salmonella typhimurium = assay: Antibacterial activity against Salmonella Typhimurium CS132; format: functional, Salmonella enterica subsp. enterica serovar Typhimurium; settings: Salmonella enterica; how it was run: as §4
Pseudomonas aeruginosa [11] = assay: Antibacterial activity against Pseudomonas aeruginosa PAO1; format: functional; how it was run: as §4
Pseudomonas aeruginosa [12] = assay: Antibacterial activity against Pseudomonas aeruginosa PA14; format: functional; how it was run: as §4
Clostridioides difficile [13] = assay: Antibacterial activity against Clostridium difficile VP110463; format: functional
How it was run: (§5)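 Clostridium difficile panel, compound alone: MIC in µg/mL, with 100 µg/mL the highest concentration tested.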

Clostridioides difficile [14] = assay: Antibacterial activity against Clostridium difficile CD196; format: functional; how it was run: as §5
Clostridioides difficile [15] = assay: Antibacterial activity against Clostridium difficile CD2001; format: functional; how it was run: as §5
Enterococcus faecalis [16] = assay: Antibacterial activity against Enterococcus faecalis MMH594; format: functional; how it was run: as §4
Enterococcus faecalis [17] = assay: Antibacterial activity against Enterococcus faecalis V583; format: functional; how it was run: as §4
Enterococcus faecalis [18] = assay: Antibacterial activity against Enterococcus faecalis OG1RF; format: functional; how it was run: as §4
Clostridium perfringens = assay: Antibacterial activity against Clostridium perfringens; format: functional; how it was run: as §3
[19] = target: T1, Quinolone resistance protein NorA (Staphylococcus aureus); assay: Inhibition of NorA efflux pump in wild type Staphylococcus aureus 8325-4 assessed as ratio of berberine MIC in presence to absence of inhibitor
[20] = target: T1, Quinolone resistance protein NorA (Staphylococcus aureus); assay: Inhibition of NorA efflux pump overexpressing Staphylococcus aureus 8325-4 K2378 assessed as ratio of berberine MIC in presence to absence of inhibitor
[21] = target: T1, Quinolone resistance protein NorA (Staphylococcus aureus); assay: Inhibition of NorA efflux pump overexpressed Staphylococcus aureus K2361 assessed as increase in antibacterial activity of berberine at 3 ug/mL
[22] = target: T1, Quinolone resistance protein NorA (Staphylococcus aureus); assay: Inhibition of NorA efflux pump overexpressed in Staphylococcus aureus 1199B assessed as increase in susceptibility to ciprofloxacin at 1.5 ug/mL by serial broth microdilution method

COc1ccc2cc3[n+](cc2c1OC)CCc1cc2c(cc1-3)OCO2 [BERBERINE CHLORIDE]
MIC (Staphylococcus aureus [1]): 67 µM
MIC (Staphylococcus aureus [2]): 269 µM
MIC (Staphylococcus aureus [3]): 2150 µM

OCc1ccc(-c2cc3ccccc3[nH]2)cc1
Activity [4]: inactive
MIC [5]: 22 µM
MIC [6]: 45 µM
MIC (Staphylococcus aureus [1]): > 1000 µM
MIC (Staphylococcus aureus [2]): > 1000 µM

O=[N+]([O-])c1ccc2[nH]c(-c3cc(OCc4ccccc4)ccc3CO)cc2c1
fold change (FC) [7]: > 15

CCCOS(=O)(=O)c1ccc2[nH]c(-c3ccccc3)cc2c1
MIC (Staphylococcus aureus [1]): 79.3 µM (≈ 25 µg/mL)
MIC (Staphylococcus aureus [2]): 79.3 µM (≈ 25 µg/mL)
MIC (Staphylococcus aureus [3]): 79.3 µM (≈ 25 µg/mL)

O=[N+]([O-])c1ccc2[nH]c(-c3cccc(CO)c3)cc2c1
MIC [4]: 9 µM
MIC [5]: 5 µM
MIC [6]: 9 µM
MIC (Staphylococcus aureus [1]): > 1000 µM
MIC (Staphylococcus aureus [2]): > 1000 µM

O=[N+]([O-])c1ccc2[nH]c(-c3ccccc3CO)cc2c1
MIC [4]: 24 µM
MIC [5]: 47 µM
MIC [6]: 47 µM
MIC (Staphylococcus aureus [1]): > 1000 µM
MIC (Staphylococcus aureus [2]): > 1000 µM

OCc1ccc2[nH]c(-c3ccccc3)cc2c1
MIC (Staphylococcus aureus [1]): 14 µM (≈ 3.13 µg/mL)
MIC (Staphylococcus aureus [2]): 28 µM (≈ 6.25 µg/mL)
MIC (Staphylococcus aureus [3]): 28 µM (≈ 6.25 µg/mL)
MIC (Escherichia coli [8]): > 200 µg/mL
MIC (Escherichia coli [9]): > 200 µg/mL
MIC (Escherichia coli [10]): > 200 µg/mL
MIC (Salmonella typhimurium): > 200 µg/mL
MIC (Pseudomonas aeruginosa [11]): > 200 µg/mL
MIC (Pseudomonas aeruginosa [12]): > 200 µg/mL
MIC (Clostridioides difficile [13]): > 100 µg/mL
MIC (Clostridioides difficile [14]): > 100 µg/mL
MIC (Clostridioides difficile [15]): > 100 µg/mL
MIC (Enterococcus faecalis [16]): > 200 µg/mL
MIC (Enterococcus faecalis [17]): > 200 µg/mL
MIC (Enterococcus faecalis [18]): > 200 µg/mL
MIC (Clostridium perfringens): > 100 µg/mL

O=C(O)c1ccc2[nH]c(-c3ccccc3)cc2c1
Activity [4]: inactive
Activity [5]: inactive
Activity [6]: inactive
MIC (Staphylococcus aureus [1]): > 1000 µM
MIC (Staphylococcus aureus [2]): > 1000 µM

COC(=O)c1ccc(-c2cc3cc([N+](=O)[O-])ccc3[nH]2)cc1
Activity [4]: inactive
MIC [5]: 17 µM
MIC [6]: inactive
MIC (Staphylococcus aureus [1]): > 1000 µM
MIC (Staphylococcus aureus [2]): > 1000 µM

OCc1ccccc1-c1cc2ccccc2[nH]1
Activity [4]: inactive
MIC [5]: 45 µM
MIC [6]: 45 µM
MIC (Staphylococcus aureus [1]): > 1000 µM
MIC (Staphylococcus aureus [2]): > 1000 µM

N#Cc1ccc2[nH]c(-c3ccccc3)cc2c1
Activity [4]: inactive
MIC [5]: 3.6 µM
MIC [6]: 7.1 µM
Ratio [19]: 2
Ratio [20]: 2
MIC (Staphylococcus aureus [1]): > 1000 µM
MIC (Staphylococcus aureus [2]): > 1000 µM

OCc1cccc(-c2cc3ccccc3[nH]2)c1
Activity [4]: inactive
MIC [5]: 45 µM
MIC [6]: 45 µM
MIC (Staphylococcus aureus [1]): > 1000 µM
MIC (Staphylococcus aureus [2]): > 1000 µM

O=S(=O)(O)c1ccc2[nH]c(-c3ccccc3)cc2c1
Activity [4]: inactive
Activity [5]: inactive
Activity [6]: inactive
MIC (Staphylococcus aureus [1]): > 1000 µM
MIC (Staphylococcus aureus [2]): > 1000 µM

COC(=O)c1ccc2[nH]c(-c3ccccc3)cc2c1
Activity [4]: inactive
Activity [5]: inactive
Activity [6]: inactive
MIC (Staphylococcus aureus [1]): > 1000 µM
MIC (Staphylococcus aureus [2]): > 1000 µM

COC(=O)c1ccccc1-c1cc2cc([N+](=O)[O-])ccc2[nH]1
Activity [4]: inactive
MIC [5]: 34 µM
MIC [6]: inactive
MIC (Staphylococcus aureus [1]): > 1000 µM
MIC (Staphylococcus aureus [2]): > 1000 µM

c1ccc(-c2cc3ccccc3[nH]2)cc1 [2-PHENYL-1H-INDOLE]
Activity [4]: inactive
MIC [5]: 65 µM
MIC [6]: 259 µM
Ratio [19]: 4
Ratio [20]: 4
MIC (Staphylococcus aureus [1]): > 1000 µM
MIC (Staphylococcus aureus [2]): > 1000 µM

COC(=O)c1ccc(-c2cc3ccccc3[nH]2)cc1
Activity [4]: inactive
MIC [5]: 20 µM
MIC [6]: 40 µM
MIC (Staphylococcus aureus [1]): > 1000 µM
MIC (Staphylococcus aureus [2]): > 1000 µM

COC(=O)c1cccc(-c2cc3cc([N+](=O)[O-])ccc3[nH]2)c1
MIC [4]: 0.51 µM
MIC [5]: 1 µM
MIC [6]: 1 µM
MIC (Staphylococcus aureus [1]): > 1000 µM
MIC (Staphylococcus aureus [2]): > 1000 µM

COC(=O)c1ccccc1-c1cc2ccccc2[nH]1
Activity [4]: inactive
MIC [5]: 20 µM
MIC [6]: 20 µM
MIC (Staphylococcus aureus [1]): > 1000 µM
MIC (Staphylococcus aureus [2]): > 1000 µM

COC(=O)c1cccc(-c2cc3ccccc3[nH]2)c1
MIC [4]: 40 µM
MIC [5]: 5 µM
MIC [6]: 10 µM
MIC (Staphylococcus aureus [1]): > 1000 µM
MIC (Staphylococcus aureus [2]): > 1000 µM

COS(=O)(=O)c1ccc2[nH]c(-c3ccccc3)cc2c1
MIC (Staphylococcus aureus [1]): 174 µM (≈ 50 µg/mL)
MIC (Staphylococcus aureus [2]): 174 µM (≈ 50 µg/mL)
MIC (Staphylococcus aureus [3]): 174 µM (≈ 50 µg/mL)

O=[N+]([O-])c1ccc2[nH]c(-c3ccc(CO)cc3)cc2c1
MIC [4]: 5 µM
MIC [5]: 2 µM
MIC [6]: 2 µM
MIC (Staphylococcus aureus [1]): > 1000 µM
MIC (Staphylococcus aureus [2]): > 1000 µM

O=[N+]([O-])c1ccc2[nH]c(-c3ccccc3)cc2c1
Activity [21]: Active
MIC [4]: 0.63 µM
MIC [5]: 1.3 µM
MIC [6]: 1.3 µM
Ratio [19]: 2
Ratio [20]: 2
MIC (Staphylococcus aureus [1]): > 1000 µM
MIC (Staphylococcus aureus [2]): > 1000 µM
fold change (FC) [22]: 4

NS(=O)(=O)c1ccc2[nH]c(-c3ccccc3)cc2c1
Activity [4]: inactive
Activity [5]: inactive
Activity [6]: inactive
MIC (Staphylococcus aureus [1]): > 1000 µM
MIC (Staphylococcus aureus [2]): > 1000 µM
